Shown are actives, neighbours in structure and some others; about 3.5% of the full set was active somewhere.
ERAP1 inh: blocks human ERAP1 aminopeptidase activity. recombinant ERAP1, Leu-AMC fluorescence, 60 min. Q9NZ08. inhibition, % at 10.7 µM. 340,000 compounds, 0.15% hits;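 active = mean replicate inhibition of at least 30%, or all replicates individually reaching that 30% level; inactive = mean below 30% and not every replicate reaching it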
PGC1a acetyl inh: PGC1a acetylation modulation, inhibitor mode | U2OS PGC1a acetylation, AlphaScreen anti-acetyl-lysine; with virally co-expressed GCN5 acetyltransferase | inhibition, % at 15.6 µM | 350,000 compounds, 0.17% hits | AID 651687;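 active = every replicate shows inhibition of at least 40%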
Env fusion inh: HIV envelope-mediated fusion inhibition. HeLa-JRFL Env/CEM21 cell fusion, luciferase. inhibition, % at 12.3 µM. 360,000 compounds, 1.1% hits. AID 651610;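 active = mean replicate inhibition score of at least 50 and every replicate individually at or above 50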
FGF22 binding: FGF22 (human) thermal shift binding. Q9HCT0. 340,000 compounds, 1.5% hits. recombinant FGF22 thermal shift, SYPRO orange fluorescence; percent of sucrose octasulfate shift, DMSO zero. AID 651658. activity (Tm shift, normalised), % at 9.99 µM;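 active = mean Tm shift, scaled 0 neutral to 100 positive control, at about 1.3% or above, every replicate too, limit read from the data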
Target sequence (Q9HCT0 whole entry, looked up): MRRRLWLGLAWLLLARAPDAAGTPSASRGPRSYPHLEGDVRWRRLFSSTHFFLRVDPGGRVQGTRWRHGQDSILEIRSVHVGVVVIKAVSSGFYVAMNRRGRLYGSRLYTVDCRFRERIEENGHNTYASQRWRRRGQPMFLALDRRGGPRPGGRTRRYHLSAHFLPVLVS
Ecoli rRNA inh: inhibits bacterial ribosomal RNA function over humanized ribosomes. 350,000 compounds, 1.6% hits. E. coli WT GFP vs humanized-ribosome RFP mutants, fluorescence, 24 h; hits give low values; DMSO median 0, no signal -100. AID 720706. GFP signal change (wild-type ribosome), % (no concentration beside the values);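 active = significant combined selectivity score with lowered wild-type GFP, culture density cut under 30%, mutant RFP and density less affected; inactive = any of these conditions unmet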
Cneo AK release: Cryptococcus neoformans lysis via adenylate kinase release | C. neoformans lysis, adenylate kinase release luminescence, 4 h; normalised: neutral wells 0, clomiphene wells 100 | 360,000 compounds, 0.2% hits | lysis activity, % at 15 µM;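 active = mean lysis activity across replicates of at least 80%, whatever share of replicates individually reach that level; inactive = mean lysis activity below 80%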
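Material: C. neoformans cells; Schedule: 4 h static compound exposure, 37 °C, read 1 h post-reagent; Measured by: adenylate kinase release luminescence; Read-out: signal increase indicating cell lysis; Controls: Clomiphene as positive lysis control.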
Each line names hits and unclear results; the compound was inactive in the other large screens; ! = a repeat was not active; [ ] = another dose, or the depositor's remark.

Cc1cnc(NC(=O)c2nn(C)cc2[N+](=O)[O-])s1	none (no result: Cneo AK release)
O=C1N(c2ccccc2)C[C@@H]2C[C@@H](c3cc4ccccc4o3)N3CCC[C@@]123	Env fusion inh 76 (no result: Cneo AK release)
Cc1ccc(Nc2ccc(NCc3ccccc3)nn2)cc1C	none (no result: ERAP1 inh, FGF22 binding, Ecoli rRNA inh)
Cc1ccc2nc(NC(=O)C3CCN(S(=O)(=O)c4cccs4)CC3)sc2c1	Env fusion inh 80 (no result: ERAP1 inh, FGF22 binding, Ecoli rRNA inh)
Cc1csc2c(N3CCCCC3)ncnc12	none (no result: PGC1a acetyl inh, Cneo AK release)
C[C@H](O)C#Cc1cnc2c(c1)C(=O)N([C@@H](C)CO)C[C@@H](C)[C@H](CN(C)C(=O)CN(C)C)O2	none
COc1cccc(NC(=O)N(C)C[C@@H]2Oc3cc(-c4ccccc4OC)ccc3S(=O)(=O)N([C@@H](C)CO)C[C@@H]2C)c1	none
COc1ccc(-c2nn(-c3ccccc3)cc2/C=N/O)cc1	Ecoli rRNA inh -38 (no result: PGC1a acetyl inh)
NC(=O)c1cc(C(=O)Cc2ccccc2)c[nH]1	none (no result: PGC1a acetyl inh)
CCN(C(=O)CSc1cc(-c2ccccc2)c2ccc(OC)cc2n1)C1CCS(=O)(=O)C1 (stereo unspecified)	none (no result: PGC1a acetyl inh, Ecoli rRNA inh, Cneo AK release)
CC(C)COC(=O)CNc1n[nH]c(=S)[nH]c1=O	none (no result: Env fusion inh)
COc1ccc(C)cc1NC(=O)NCc1ccccc1F	none (no result: PGC1a acetyl inh, Cneo AK release)
CCOC(=O)N1CCC(NCCNC(=O)c2ccco2)CC1	FGF22 binding 44.0
O=C(Cc1ccccc1)N[C@H]1C=C[C@H](CC(=O)N2CCOCC2)O[C@@H]1CO	none
O=C1OC(c2ccc3ccccc3c2O)(c2ccc3ccccc3c2O)c2ccccc21	Ecoli rRNA inh -41
CCN(CC)CCNC(=O)c1ccc(Sc2ccc(Cl)cc2)c(NC(C)=O)c1	FGF22 binding 45 (no result: Cneo AK release)
CC(Nc1nc(-c2ccc(F)cc2)cs1)c1nc2cc(C(F)(F)F)ccc2n1CCCO (stereo unspecified)	Env fusion inh 75
CCCc1c(C(=O)N/N=C(/C)c2ccncc2)nnn1-c1nonc1N	none
O=C(Nc1ccc(Cl)cc1Cl)N1CCN(c2ncccn2)CC1	FGF22 binding 43 (no result: PGC1a acetyl inh)
Cc1ccc2nc(N/C(=N/S(=O)(=O)c3cccs3)c3ccccc3Cl)sc2c1	Ecoli rRNA inh -32
Cc1ccc(NC(=S)NN2CCN(C)CC2)c(C)c1	FGF22 binding 43 (no result: PGC1a acetyl inh, Cneo AK release)
COc1cccc(OC)c1OCCCOc1cccc2cccnc12	Ecoli rRNA inh -29
C[C@H](O)C#Cc1ccc([C@@H]2[C@@H](CO)N3CCCCN(C(=O)Nc4ccccc4)C[C@H]23)cc1	none (no result: Env fusion inh)
CCn1c(SCc2nc3ccccc3c(=O)[nH]2)nnc1-c1ccncc1	none (no result: ERAP1 inh, FGF22 binding, Ecoli rRNA inh)
CCCN1C[C@@H](C)[C@H](OC)CN(C)C(=O)c2cc(NC(=O)Nc3cccc(OC)c3)ccc2OC[C@H]1C	none (no result: ERAP1 inh, Env fusion inh, FGF22 binding, Ecoli rRNA inh, Cneo AK release)
O=C(O)c1ccc(Cl)cc1NC(=O)C1CCN(S(=O)(=O)c2cccs2)CC1	Ecoli rRNA inh -18
CC1CCCN(S(=O)(=O)c2ccc(NC(=O)CN3C(=O)NC(C)(c4ccccc4)C3=O)cc2)C1 (stereo unspecified)	none (no result: PGC1a acetyl inh)
O=C(Cc1ccccc1)N/N=C/c1ccc2c(c1)OCO2	none (no result: Cneo AK release)
O=C(CNC(=O)C1CC1)Nc1ccc(F)c(F)c1F	FGF22 binding 42.9
O=C(O)C1=CCC(c2ccc(Cl)c(Cl)c2)N(S(=O)(=O)c2ccc(F)cc2)C1c1cccc(F)c1 (stereo unspecified)	FGF22 binding 43.4 (no result: PGC1a acetyl inh, Cneo AK release)
COC(=O)C1=C(C)N(Cc2ccc(Cl)cc2)C(=S)NC1c1ccc(Cl)cc1 (stereo unspecified)	Env fusion inh 61 (no result: PGC1a acetyl inh, Cneo AK release)
Cc1ccc2c(Cl)c(C)c(N3CCCC3)nc2n1	Ecoli rRNA inh -36
COc1ccc2[nH]c(CN3CCN(CC(C)C)C(CCO)C3)c(C)c2c1 (stereo unspecified)	FGF22 binding 43 (no result: Ecoli rRNA inh)
CC(C)COc1ccc(C(=O)OCCN2CCCCC2)cc1	none
COc1ccc(CN2CCN(c3nc4ccccc4s3)CC2)cc1	none
C/C(=N\Nc1nc2ccccc2[nH]1)c1ccc2c(c1)OCO2	none
CC1=Nc2cc(C(=O)NCCCOC(C)C)ccc2Sc2ccccc21	FGF22 binding 43
COc1ccc2nc3cc(Cl)ccc3c(Nc3cc(C(C)C)c(O)cc3C)c2c1	none (no result: PGC1a acetyl inh)
Cc1cc(C(=O)CSc2nnc(N)s2)c(C)n1CCc1ccc(Cl)cc1	none (no result: ERAP1 inh, FGF22 binding, Ecoli rRNA inh)
CS(=O)(=O)Nc1ccc2c(c1)[C@H]1C[C@@H](CC(=O)NCCN3CCCCC3)O[C@@H](CO)[C@H]1O2	Env fusion inh 67[16.7 µM]
Cc1[nH]c2ccccc2c1/C=N/NC(=S)NC(C)C	Ecoli rRNA inh -47 (no result: Cneo AK release)
Cc1ccc2c(c1)[C@H]1[C@H](CO2)[C@H](c2ccccc2)[C@]2(C)C(=O)N(CC3CCCO3)CC(=O)N12 (stereo partly specified)	Env fusion inh 110.0 (no result: PGC1a acetyl inh)
CCCC(=O)N1CCC2(CC1)CN(Cc1ccncc1)[C@H](CO)c1[nH]c3cc(OC)ccc3c12	none (no result: Env fusion inh, Cneo AK release)
CCN(C[C@H]1N[C@@](C)(C(=O)OC)[C@H]2C(=O)N(Cc3ccccc3)C(=O)[C@@H]12)C(=O)c1ccc(F)cc1	none (no result: ERAP1 inh, PGC1a acetyl inh)
CC1(C)CC(=O)C=C(c2ccc(-c3ccc4[nH]ccc4c3)cc2)C1=O	none
C#CCN1CCc2onc(-c3ccc(Br)cc3)c2C1=O	FGF22 binding 43 (no result: PGC1a acetyl inh, Cneo AK release)
C[C@H](CO)N1C[C@H](C)[C@H](CN(C)S(=O)(=O)c2cccc(F)c2)OCc2ccccc2-c2c(n(C)c3ccccc23)C1=O	Env fusion inh 97.5!
COc1cccc(C#Cc2ccc3c(c2)O[C@H](CN(C)C(=O)CN2CCOCC2)[C@H](C)CN([C@H](C)CO)S3(=O)=O)c1	none
NC(=NCCc1c[nH]c2ccccc12)NC(=O)c1ccc(F)cc1	Ecoli rRNA inh -33
O=C(CN1c2ccccc2Sc2ccccc21)N/N=C/c1ccc([N+](=O)[O-])cc1	Ecoli rRNA inh -23.9 (no result: ERAP1 inh)
COc1ccc(C(O)(CCC(C)C)C(CN2CCOCC2)c2ccccc2)cc1 (stereo unspecified)	Env fusion inh 73
CCCCN1CCc2c([nH]c3ccccc23)C1=O	none (no result: ERAP1 inh, Env fusion inh, FGF22 binding, Ecoli rRNA inh)
